Measured values from PubChem BioAssay AID1885 (Broad Institute, 2009).
The whole screen tested about 300,000 compounds, of which about 4,400 (1.5%) were called active. For the sample, actives were picked, then their nearest neighbours and some compounds at random. Values without a mark were called inactive.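 The calls were made as follows: active = mean inhibition across valid replicates above about 55% (limit read from the data); inconclusive = mean below that limit but half or more replicates reach it; inactive = mean below it, under half of replicates reach it.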

assay: Trypanosoma cruzi replication blockers in host cells – luminescence, NIH3T3 host cells, primary screen (AID 1885);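 also: signal also drops with host cell toxicity which is not excluded here; 0% = plate median of DMSO wells and 100% = zero luminescence signal; higher percent means less beta-gal luminescence so fewer parasites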; settings: T. cruzi beta-gal in NIH3T3, luminescence, 90 h; active compounds read high; concentration not given here
Outline: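 assay system = mouse NIH/3T3 fibroblasts infected with β-gal-expressing T. cruzi Tulahuen C4 | input = 5,000 NIH/3T3 host cells per well | buffer or medium = DMEM plus 2% FBS | timing = 3 h host attachment, then at least 90 h co-culture | measured by = GalScreen luminescence, 60 min | evaluation = luminescence reflecting intracellular parasite burden, expressed as percent inhibition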

| Structure (SMILES) | inhibition |
| --- | --- |
| CC(C)(C)NC(=O)Cn1cnc2cc([N+](=O)[O-])ccc2c1=O | 33.5% |
| Cc1cc(NC(=O)CCC2COc3ccccc3O2)no1 (stereo not drawn) | 1.39% |
| Cc1cc(NC(=O)c2ccc(F)cc2)ccc1NC(=O)c1ccco1 | 14% |
| CCNS(=O)(=O)c1ccc(NC(=O)Nc2cccc(OC)c2)cc1 | -9.54% |
| O=C(/C=C/c1ccc(Cl)c([N+](=O)[O-])c1)c1cccnc1 | 34% |
| NNC(=O)CSc1nnc(-c2ccccc2)n1-c1ccccc1 | -6.88% |
| CC(=O)Nc1ccc(NC(=O)COc2ncnc3ccccc23)cc1 | -17.1% |
| CCC(C)(C)n1nnnc1C(c1cccs1)N1CCN(Cc2ccccc2)CC1 (stereo not drawn) | 5.19% |
| CCN(CC)C(=O)CSC1c2ccccc2C(=O)N1c1ccccc1 (stereo not drawn) | -17.2% |
| CC(=O)c1ccc(S(=O)(=O)N2CCN(C(=O)/C=C/c3ccc4ccccc4n3)CC2)cc1 | 20.6% |
| O=C(NC(=S)Nc1ccccc1C(=O)O)c1ccc(-c2ccc(Br)cc2)o1 | 61.6% (active) |
| COc1ccc(CN2CCCC(N3CCc4ccccc4C3)C2)c(O)c1 (stereo not drawn) | 22.8% |
| c1ccc(COc2ccccc2CNCc2cccnc2)cc1 | 69.7% (active) |
| CCc1cccc(C)c1NC(=O)COC(=O)CNC(=O)c1cccs1 | -15.5% |
| CN1CCN(/N=C/c2ccc(-c3ccc([N+](=O)[O-])cc3)o2)CC1 | 59.9% (active) |
| Cc1cccc(NC(=O)c2sc(-c3ccccc3)nc2-c2ccc([N+](=O)[O-])cc2)c1 | 55.5% (active) |
| Cc1c(C)n2c(SCC(=O)NC3CCCC3)nnc2[nH]c1=O | -14.6% |
| OC(COc1ccc(Br)cc1)CN1CCCC1 (stereo not drawn) | 10.2% |
| Brc1ccc(-c2csc(N/N=C/c3ccc4c(c3)OCO4)n2)cc1 | 31.5% |
| COc1ccc(-c2c(NC(=O)c3ccco3)oc3ccc(Cl)cc3c2=O)cc1 | -16.1% |

| Structure (SMILES) | inhibition |
| --- | --- |
| CC(C)CCN1CCN(Cc2cn[nH]c2C2CCCCC2)CC1CCO (stereo not drawn) | 24.3% |
| CCN(CC)CCN(C(=O)c1ccc(S(=O)(=O)N2CCOCC2)cc1)c1nc2cc3c(cc2s1)OCCO3 | 50.5% |
| CCNC(=O)COC(=O)CCNC(=O)c1cccc(C)c1 | 8.59% |
| O=C(Cc1ccc(S(=O)(=O)N2CCOCC2)s1)N1CCN(c2ccc(C(F)(F)F)cc2[N+](=O)[O-])CC1 | 31% |
| CCN(CC)CCN(C(=O)c1ccc(N2C(=O)CCC2=O)cc1)c1nc2cc3c(cc2s1)OCO3 | 40.8% |
| Cc1cccnc1NC(=O)c1cccc(S(=O)(=O)N2CCN(c3ccc(F)cc3)CC2)c1 | 13.5% |
| O=C(CSc1n[nH]c(=O)n1-c1ccccc1)Nc1ccccc1C(F)(F)F | -3.4% |
| COc1cccc(OC)c1C(=O)Nc1sc2c(c1C(N)=O)CCCC2 | 9.96% |
| O=C(NCCN1CCOCC1)c1ccc(/C=C2\Sc3ccccc3N(Cc3ccc(F)cc3)C2=O)cc1 | 10.9% |
| Cc1ccc(C)c(N2CCN(C(=O)CCCCCn3c(=S)[nH]c4ccc(N5CCOCC5)cc4c3=O)CC2)c1 | 56.8% (active) |
| S=C(Nc1cccc(Br)c1)N1CCn2cccc2C1c1cccnc1 (stereo not drawn) | 72.8% (active) |
| COc1ccc(Cc2cc(-c3ccc(F)cc3)n[nH]c2=O)cc1 | -6.16% |
| O=S(=O)(NCCS(=O)(=O)N1CCN(c2ccccc2)CC1)c1ccc(F)cc1 | -2.33% |
| O=C(CSc1ccc(-c2ccc(Br)cc2)nn1)NCC1CCCO1 (stereo not drawn) | -13.2% |
| CCCNC(=O)c1c(Cl)cnn1-c1ccc(C)cc1 | -28% |
| O=C(NC1CCCCC1)C1CCC(CNS(=O)(=O)c2ccccc2)CC1 (stereo not drawn) | -8.43% |
| Cc1cc(C)c(-c2c(O)c3ccccc3n(C)c2=O)c(C)c1 | -3.11% |
| COc1ccc(C)cc1Nc1n[n+](-c2ccccc2)c(-c2cccc(Cl)c2Cl)s1 | 61.2% (active) |
| O=C1N[C@@H](Cc2ccccc2)C(=O)N2[C@H]1C[C@]1(Br)c3ccccc3N(S(=O)(=O)c3ccccc3)[C@H]21 | -12.8% |
| CCN(C(=O)CSc1nnnn1-c1ccccc1OC)C1CCS(=O)(=O)C1 (stereo not drawn) | -11.8% |

| Structure (SMILES) | inhibition |
| --- | --- |
| Brc1ccc(-c2csc(N/N=C/c3cccnc3)n2)cc1 | 69.8% (active) |
| CC(C)c1ccccc1OCC(O)CN(CC(O)COc1cccc2ccccc12)C(C)C (stereo not drawn) | 57.2% (active) |
| COc1ccc(C(CNC(=O)c2ccc(NS(=O)(=O)c3ccc(F)c(C)c3)cc2)N(C)C)cc1 (stereo not drawn) | 3.47% |
| COc1cc(-c2cc(C(=O)OCC(=O)Nc3ccc4c(c3)OCO4)c3ccccc3n2)cc(OC)c1OC | 5.72% |
| CC1(C)CC(=O)C=C(N2CCCC2)C1 | 1.27% |
| Cn1c(CCN2CCCC2)nc2cc(NS(=O)(=O)c3ccccc3)ccc21 | 9.31% |
| Cc1cc(C)c2nc3nc(C)cc(C)c3c(N)c2c1 | 58.9% (active) |
| CCc1ccccc1NC(=O)CN(C)S(=O)(=O)c1ccc2c(c1)c(=O)n(C)c(=O)n2C | -4.15% |
| COc1ccccc1OCCNC(=O)CCNC(=O)c1ccccc1Cl | -10.4% |
| CN(C)CCCNC(=O)/C=C/c1ccc(OCc2c(F)cccc2Cl)cc1 | 55.5% (active) |
| N#C/C(=C\C1=C(N2CCOCC2)C(=C\c2ccccc2)/CC1)C(=O)Nc1ccccc1F | 57.8% (active) |
| COc1cc2nc(Cl)nc(NCCO)c2cc1OC | -12.7% |
| COc1ccc(NC(=O)CCNC(=O)Cn2cnc3sc4c(c3c2=O)CCCC4)cc1OC | -2.4% |
| Cc1cccc(C)c1OCC(O)CN1CCCCC1 (stereo not drawn) | -1.54% |
| O=C(NCCCNC(=O)NC1CCCCC1)NC1CCCCC1 | -9.22% |
| O=C(NN1CCOCC1)c1cccc(F)c1 | -3.38% |
| O=C(O)c1ccccc1NC(=O)c1ccccc1-c1ccccc1C(=O)O | -1.15% |
| COc1ccccc1OCC(=O)Nc1ccccc1C(=O)NC1CC1 | -5.39% |
